Assay outcomes deposited in PubChem by SRMLSC.
HUVEC prolif 384: human endothelial cell proliferation inhibition | AID 648 | actives 1.1% (n = 86,000) | HUVEC proliferation, CellTiter-Glo luminescence, 72 h; active compounds read low | viability, % at 10 µM (by protocol);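 active = viability at or below 30%; inactive = viability above 30%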
Fibroblast inh: blocks proliferation of human lung fibroblasts; AID 719; actives 1.1% (n = 85,000); LL 47 human lung fibroblast viability, ATP luminescence; active compounds read low; viability, % at 10 µM;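 active = viability at or below 50% in the single dose screen; inactive = viability above 50%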;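 also: compound exposure lasted 72 h before the ATP readout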
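test system = LL 47 human lung fibroblasts | amount = 1,150 fibroblasts seeded per well | medium = 15% FBS in IMEM | times = overnight cell rest, 72 h compound treatment at 37 °C | measured by = CellTiter-Glo luminescence measuring cellular ATP | read-out = viability percentage against median untreated-cell control | benchmarks = cell-only wells, no compound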
PTEN del growth: PTEN-deleted cell growth suppression | HCT116 PTEN-null viability, CellTiter-Glo, 60 h; active compounds read low | viability, % at 10 µM | actives 1.2% (n = 140,000) | AID 827;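 active = viability at or below a set limit, 4 SD under the median of all tested compounds, cut at about 3.7% in these data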;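 also: PTEN knockout HCT116 line with beta catenin targeted HCT116 as companion control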
bCat KO growth: beta-catenin-lacking colon tumor cell growth suppression; HCT116 beta-catenin knockout viability, CellTiter-Glo, 60 h; active compounds read low; viability, % at 10 µM; actives 1.5% (n = 140,000);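 active = viability at or under a set limit, the compound median less 4 SD, cut at about 6% in these data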
H69AR inhibit: growth inhibitors of human H69AR lung tumor cells; viability, % at 10 µM; actives 6% (n = 85,000); H69AR lung tumor viability, ATP luminescence, 72 h; active compounds read low;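 active = viability at or below 40%; inactive = viability above 40%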;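 also: multidrug resistant small cell line overexpressing MRP-1 efflux transporter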
Each line names hits and unclear results; the compound was inactive in the other large screens; ! = not active in a repeat. Only a selection was taken, and hits are over-represented in it overall.

N#Cc1c(Cl)nc(N/N=C/c2ccccc2)c(Cl)c1Cl	PTEN del growth 1.6, bCat KO growth 2.8 (no result: HUVEC prolif 384, Fibroblast inh, H69AR inhibit)
Cc1cc(C(=O)CSc2nnnn2-c2ccccc2)c(C)n1CCc1ccccc1	H69AR inhibit 18.6
N#C/C(=C(/O)COC(=O)CCC1CCCCC1)c1nc2ccccc2[nH]1	H69AR inhibit 25
N=c1n(Cc2ccccc2)c2ccccc2n1CC(O)COc1ccccc1 (stereo unspecified)	PTEN del growth 1.2, bCat KO growth 0.9, H69AR inhibit 15
CC1CCN(S(=O)(=O)c2cc(C(=O)N3CCN(c4ncccn4)CC3)ccc2Br)CC1	none (no result: HUVEC prolif 384, Fibroblast inh, H69AR inhibit)
Cc1cc(-c2ccccc2)nc2cc(C(=O)N(Cc3ccccc3)Cc3ccccc3)nn12	HUVEC prolif 384 26.4, H69AR inhibit 39.6
O=C(NCCc1ccccc1)C1CCCN(S(=O)(=O)c2cccs2)C1 (stereo unspecified)	none
CCOC(=O)c1c(NC(C)=O)sc2c(OC)c(Br)ccc12	H69AR inhibit 38
CC1CCCC(NC(=O)COC(=O)CCC2CCCC2)C1C (stereo unspecified)	none
CCOC(=O)N1CCN(S(=O)(=O)c2ccc(C(=O)Nc3nc4ccc(F)cc4s3)cc2)CC1	Fibroblast inh 29, H69AR inhibit 23
C=CCN(c1ccccc1)S(=O)(=O)c1ccc(Cl)c(C(=O)OCC(=O)c2[nH]c(C)c(C(C)=O)c2C)c1	none (no result: HUVEC prolif 384, Fibroblast inh, H69AR inhibit)
CCOC(=O)c1c(NC(=O)Cn2c(C)nc3ccccc32)sc2c1CCC2	H69AR inhibit 35.9
O=C(CN1C2=NCCN2c2ccccc21)C12CC3CC(CC(C3)C1)C2	H69AR inhibit 35
CNc1ccc(Br)cc(C(=O)/C=C/c2cccc(OC)c2)c1=O	HUVEC prolif 384 22, Fibroblast inh 8.8, H69AR inhibit -0.2
Cc1ccc(NC(=O)c2ccc3c(c2)OCCO3)cc1	none
O=C(O)c1cccc(Nc2nc(N3CCOCC3)nc(N3CCOCC3)n2)c1	none
CCN(CC)S(=O)(=O)c1cccc(-c2nnc(SCCCC(=O)c3ccc(F)cc3)o2)c1	H69AR inhibit 37
COc1cc(NC(=O)c2c(F)c(F)c(F)c(F)c2F)c(OC)cc1Cl	H69AR inhibit 14
Cc1ccc2[nH]c3c(c2c1)CCCC3=O	HUVEC prolif 384 27
Cc1cnc(NC(=O)c2ccc(-c3nc4ccccc4s3)o2)s1	H69AR inhibit 28
N#Cc1c(/N=C/c2ccco2)oc(-c2ccccc2)c1-c1ccccc1	none
CCc1ccc2c(c1)/C(=C/C(=O)c1cccs1)C(=O)N2	Fibroblast inh 6.5, PTEN del growth 0.8, bCat KO growth 0.8, H69AR inhibit 1.7
CCCCCn1c(N)c(-c2nc3ccccc3s2)c2c([N+](=O)[O-])nn(C)c(=O)c21	H69AR inhibit 15
O=C(NCc1ccco1)Nc1ccc(Br)cc1	none
COC(=O)c1sccc1NS(=O)(=O)c1ccc(OC)cc1	H69AR inhibit 15
COn1c(SCc2ccc(C)cc2C)nc2ccccc2c1=O	H69AR inhibit 31
Cc1ccc2[nH]cc(C(=O)CN3CCN(C)CC3)c2c1	none
CCNC(=O)c1c(NC(=O)C2COc3ccccc3O2)sc2c1CCCC2 (stereo unspecified)	none
CCOC(=O)C1=NN(C(C)=O)C2(CC(=O)N(c3ccc(C)c(C)c3)C2=O)C1 (stereo unspecified)	none (no result: HUVEC prolif 384, Fibroblast inh, H69AR inhibit)
COc1cc(CN2CCN(c3cccc(Cl)c3)CC2)cc(OC)c1OC	H69AR inhibit 26
Cn1cnnc1SCC(=O)NN(c1ccccc1)c1ccccc1	none (no result: HUVEC prolif 384, Fibroblast inh, H69AR inhibit)
COc1ccc(-c2nnnn2-c2ccccc2OC)cc1	H69AR inhibit 22
CCOC(=O)c1ccc(NC(=S)NC(=O)COc2ccccc2)cc1	none (no result: HUVEC prolif 384, Fibroblast inh, H69AR inhibit)
N=c1c(-c2nc3ccccc3[nH]2)cc(C(=O)c2cccs2)nn1-c1ccc(Cl)cc1	HUVEC prolif 384 24, H69AR inhibit 7.4 (no result: PTEN del growth, bCat KO growth)
O=C1CCC/C(=N\NC(=O)c2ccc(COc3cccc4cccnc34)cc2)C1	none (no result: HUVEC prolif 384, Fibroblast inh, H69AR inhibit)
O=c1cc(-c2ccccc2)[nH]n1-c1nc2ccccc2[nH]1	Fibroblast inh 27, bCat KO growth 4.5 (no result: H69AR inhibit)
CCC(C(=O)OCC(=O)Nc1c(Cl)cccc1Cl)c1ccccc1 (stereo unspecified)	none (no result: HUVEC prolif 384, Fibroblast inh, H69AR inhibit)
O=C(O)CCCCCNc1ccc2nsnc2c1[N+](=O)[O-]	none (no result: HUVEC prolif 384, Fibroblast inh, H69AR inhibit)
COC(=O)[C@@H]1[C@@H](C#N)C2(c3ccccc3-c3ccccc32)N(c2ccc(Cl)cc2)N1C#N	HUVEC prolif 384 21, Fibroblast inh 40, H69AR inhibit 0.2
COc1ccc(Nc2nc3c(c(=O)n(C)c(=O)n3C)n2CCO)cc1	none
Cc1cccc(S(=O)(=O)Nc2ccc(C)c3c2OC(C)(C)C3)c1	none
CCCCn1c(=N)n(CC(O)COc2ccc(C)cc2)c2ccccc21 (stereo unspecified)	PTEN del growth 1.7, bCat KO growth 2.0, H69AR inhibit 7.4
N#CCc1ccc(C(=O)c2ccccc2F)s1	none (no result: HUVEC prolif 384, Fibroblast inh, H69AR inhibit)
COc1ccccc1NC(=O)c1ccc(NC(=O)CSc2nnnn2C)cc1	H69AR inhibit 2.2
COc1ccc(CC(=O)Nc2nc3ccc(F)cc3s2)cc1S(=O)(=O)N1CCOCC1	H69AR inhibit 39
NS(=O)(=O)c1ccc(N2N=C(c3ccccc3)CC2c2cccc(F)c2)cc1 (stereo unspecified)	none (no result: HUVEC prolif 384, Fibroblast inh, H69AR inhibit)
COc1ccc(Cc2nnc(N/N=C/c3ccc(O)cc3O)[nH]c2=O)cc1OC	none (no result: HUVEC prolif 384, Fibroblast inh, H69AR inhibit)
CCCc1cc(C(=O)Nc2c(C)n(C)n(-c3ccccc3)c2=O)no1	none
Cc1cccn2c(=O)c3cc(C(=O)NC(C)c4ccccc4)c(=N)n(CCCn4ccnc4)c3nc12 (stereo unspecified)	H69AR inhibit 12 (no result: PTEN del growth, bCat KO growth)
COc1ccc(-c2cc(N)n(S(=O)(=O)c3c(F)c(F)c(F)c(F)c3F)n2)cc1OC	HUVEC prolif 384 2.2, Fibroblast inh 2.6, PTEN del growth 2.1, bCat KO growth 5.7, H69AR inhibit 1.4
OC1(Cc2ccn[nH]2)CCCCC1	HUVEC prolif 384 28
COc1ccc(C=C(C(C)=O)C(C)=O)cc1OC	H69AR inhibit 22
O=C(NC1CCCCC1)c1sc(=S)n2c1[nH]c(=O)c1ccccc12	none
COc1cccc(Nc2nc(N)nc(-c3oc4ccccc4c3C)n2)c1	H69AR inhibit 17
CCOC(=O)COc1ccc2nsnc2c1	none (no result: Fibroblast inh)
O=C1c2[nH]nc(-c3ccccc3O)c2C(c2cccc(O)c2)N1Cc1ccco1 (stereo unspecified)	H69AR inhibit 38.1
COC(=O)c1ccc(NC(=O)C(=O)N2CCN(C(=S)NCCc3ccccc3)CC2)cc1	none (no result: HUVEC prolif 384, Fibroblast inh, H69AR inhibit)
CNc1ccc(/C=C/C(=O)c2cccc3ccccc23)cc1[N+](=O)[O-]	bCat KO growth 5.3 (no result: HUVEC prolif 384, Fibroblast inh, H69AR inhibit)
CCOc1ccccc1-c1nc(C(N)=O)c2[nH]c(=O)n(-c3cccc(C)c3)c2n1	H69AR inhibit 33
CCOc1cccc(C(=O)Nc2cccc(C(C)=O)c2)c1	none (no result: HUVEC prolif 384, Fibroblast inh, H69AR inhibit)
O=C(Nc1nc(-c2cccs2)cs1)c1ccc(Cl)s1	H69AR inhibit 3.6
Cc1occc1C(=O)NN1C(=O)C2C3CCC(O3)C2C1=O (stereo unspecified)	none (no result: HUVEC prolif 384, Fibroblast inh, H69AR inhibit)
COc1nc(N=C(N)N)nc2ccc(C)cc12	none (no result: HUVEC prolif 384, Fibroblast inh, H69AR inhibit)
